Converted amounts (≈) assume the structure as drawn. Where a name gives a salt, the structure may show the parent alone. The source made the active and inactive calls. The calls are words filed in the database; no cut-off is given here.
Tests used:
Aspergillus niger [1] = test: Antifungal activity against Aspergillus niger ATCC 1004 at <100 ug/ml at pH 7 after 5 days in presence of 10% beef serum; format: functional, organism-based
How it was run: (§1)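 Agar-dilution MIC in Sabouraud dextrose agar at pH 5.6 or 7.0, with or without 10% beef serum. Plates were incubated at 28 °C for 5 days. MIC is the lowest concentration (µg/mL) giving 100% inhibition. Steps were 1 µg/mL up to 10, 2 µg/mL from 10–20, and 10 µg/mL from 20–100; 100 µg/mL was the top level, and no inhibition there is scored as >100.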

Aspergillus niger [2] = test: Antifungal activity against Aspergillus niger ATCC 1004 at pH 5.6 after 5 days in absence of 10% beef serum; format: functional; conditions: Aspergillus niger, ATCC 1004, 120 h; read-out: MIC; how it was run: as §1
[3] = test system: Trichophyton mentagrophytes; test: Antifungal activity against Trichophyton mentagrophytes ATCC 9129 at pH 5.6 after 5 days in absence of 10% beef serum; format: functional; conditions: Trichophyton mentagrophytes, ATCC 9129, 120 h; read-out: MIC; how it was run: as §1
Candida albicans [4] = test: Antifungal activity against Candida albicans ATCC 10231 at pH 5.6 after 20 h in absence of 10% beef serum; conditions: ATCC 10231, 20 h
Mucor mucedo [5] = test: Antifungal activity against Mucor mucedo ATCC 7941 at pH 5.6 after 20 h in presence of 10% beef serum; conditions: ATCC 7941, 20 h
Aspergillus niger [6] = test: Antifungal activity against Aspergillus niger ATCC 1004 at pH 7 after 5 days in absence of 10% beef serum; format: functional; conditions: Aspergillus niger, ATCC 1004, 120 h; read-out: MIC; how it was run: as §1
Candida albicans [7] = test: Antifungal activity against Candida albicans ATCC 10231 at pH 7 after 20 h in absence of 10% beef serum; conditions: ATCC 10231, 20 h
[8] = test system: Trichophyton mentagrophytes; test: Antifungal activity against Trichophyton mentagrophytes ATCC 9129 at pH 7 after 5 days in absence of 10% beef serum; format: functional; conditions: Trichophyton mentagrophytes, ATCC 9129, 120 h; read-out: MIC; how it was run: as §1
Candida albicans [9] = test: Antifungal activity against Candida albicans ATCC 10231 at pH 5.6 after 20 h in presence of 10% beef serum; conditions: ATCC 10231, 20 h
[10] = test system: Trichophyton mentagrophytes; test: Antifungal activity against Trichophyton mentagrophytes ATCC 9129 at pH 5.6 after 5 days in presence of 10% beef serum; format: functional; conditions: Trichophyton mentagrophytes, ATCC 9129, 120 h; read-out: MIC; how it was run: as §1
Mucor mucedo [11] = test: Antifungal activity against Mucor mucedo ATCC 7941 at pH 7 after 20 h in presence of 10% beef serum; conditions: ATCC 7941, 20 h
Mucor mucedo [12] = test: Antifungal activity against Mucor mucedo ATCC 7941 at pH 7 after 20 h in absence of 10% beef serum; conditions: ATCC 7941, 20 h
Aspergillus niger [13] = test: Antifungal activity against Aspergillus niger ATCC 1004 at pH 5.6 after 5 days in presence of 10% beef serum; format: functional; conditions: Aspergillus niger, ATCC 1004, 120 h; read-out: MIC; how it was run: as §1
[14] = test system: Trichophyton mentagrophytes; test: Antifungal activity against Trichophyton mentagrophytes ATCC 9129 at pH 7 after 5 days in presence of 10% beef serum; format: functional; conditions: Trichophyton mentagrophytes, ATCC 9129, 120 h; read-out: MIC; how it was run: as §1
Candida albicans [15] = test: Antifungal activity against Candida albicans ATCC 10231 at pH 7 after 20 h in presence of 10% beef serum; conditions: ATCC 10231, 20 h
Aspergillus niger [16] = test: Antifungal activity against Aspergillus niger ATCC 1004 at <100 ug/ml at pH 5.6 after 5 days in absence of 10% beef serum; format: functional, organism-based; how it was run: as §1
Aspergillus niger [17] = test: Antifungal activity against Aspergillus niger ATCC 1004 at <100 ug/ml at pH 7 after 5 days in absence of 10% beef serum; format: functional, organism-based; how it was run: as §1
Aspergillus niger [18] = test: Antifungal activity against Aspergillus niger ATCC 1004 at <100 ug/ml at pH 5.6 after 5 days in presence of 10% beef serum; format: functional, organism-based; how it was run: as §1
Candida albicans [19] = test: Antifungal activity against Candida albicans ATCC 10231 at <100 ug/ml at pH 5.6 after 20 h in presence of 10% beef serum
Mucor mucedo [20] = test: Antifungal activity against Mucor mucedo ATCC 7941 at <100 ug/ml at pH 7 after 20 h in presence of 10% beef serum
Mucor mucedo [21] = test: Antifungal activity against Mucor mucedo ATCC 7941 at <100 ug/ml at pH 7 after 20 h in absence of 10% beef serum
Candida albicans [22] = test: Antifungal activity against Candida albicans ATCC 10231 at <100 ug/ml at pH 7 after 20 h in absence of 10% beef serum
Candida albicans [23] = test: Antifungal activity against Candida albicans ATCC 10231 at <100 ug/ml at pH 7 after 20 h in presence of 10% beef serum
Mucor mucedo [24] = test: Antifungal activity against Mucor mucedo ATCC 7941 at <100 ug/ml at pH 5.6 after 20 h in absence of 10% beef serum
Candida albicans [25] = test: Antifungal activity against Candida albicans ATCC 10231 at <100 ug/ml at pH 5.6 after 20 h in absence of 10% beef serum
Mucor mucedo [26] = test: Antifungal activity against Mucor mucedo ATCC 7941 at <100 ug/ml at pH 5.6 after 20 h in presence of 10% beef serum
[27] = test system: Trichophyton mentagrophytes; test: Antifungal activity against Trichophyton mentagrophytes ATCC 9129 at <100 ug/ml at pH 7 after 5 days in presence of 10% beef serum; format: functional, organism-based; how it was run: as §1
Mucor mucedo [28] = test: Antifungal activity against Mucor mucedo ATCC 7941 at pH 5.6 after 20 h in absence of 10% beef serum; conditions: ATCC 7941, 20 h

| SMILES | MIC [3] | MIC (Candida albicans [4]) | MIC (Mucor mucedo [5]) | MIC (Candida albicans [7]) | MIC [8] | MIC [10] | MIC (Mucor mucedo [12]) | MIC [14] | inhibition (Aspergillus niger [1]) | inhibition (Aspergillus niger [16]) | inhibition (Aspergillus niger [17]) | inhibition (Aspergillus niger [18]) | inhibition (Candida albicans [19]) | inhibition (Mucor mucedo [20]) | inhibition (Mucor mucedo [21]) | inhibition (Candida albicans [22]) | inhibition (Candida albicans [23]) | inhibition (Mucor mucedo [24]) | inhibition (Candida albicans [25]) | inhibition (Mucor mucedo [26]) | other results |
| --- | --- | --- | --- | --- | --- | --- | --- | --- | --- | --- | --- | --- | --- | --- | --- | --- | --- | --- | --- | --- | --- |
| CCCOC(=O)[C@H](F)[C@@H](Br)C(=O)OCCC (relative stereo) | < 1 µg/mL | 3 µg/mL (≈ 10 µM) | 18 µg/mL | 4 µg/mL (≈ 13.4 µM) | 2 µg/mL (≈ 6.69 µM) | 12 µg/mL | 5 µg/mL (≈ 16.7 µM) | 16 µg/mL | inactive | – | – | – | – | – | – | – | – | – | – | – | MIC (Aspergillus niger [2]): 30 µg/mL (≈ 100 µM); MIC (Aspergillus niger [6]): 40 µg/mL (≈ 134 µM); MIC (Candida albicans [9]): 16 µg/mL; MIC (Mucor mucedo [11]): 20 µg/mL; MIC (Aspergillus niger [13]): 40 µg/mL; MIC (Candida albicans [15]): 16 µg/mL |
| COC(=O)CC(F)C(Br)C(=O)OC (stereo not drawn) | 16 µg/mL (≈ 62.2 µM) | 90 µg/mL (≈ 350 µM) | 50 µg/mL | 90 µg/mL (≈ 350 µM) | 16 µg/mL (≈ 62.2 µM) | 18 µg/mL | 40 µg/mL (≈ 156 µM) | 40 µg/mL | inactive | inactive | inactive | inactive | – | – | – | – | – | – | – | – | MIC (Candida albicans [9]): 90 µg/mL; MIC (Mucor mucedo [11]): 60 µg/mL; MIC (Candida albicans [15]): 90 µg/mL |
| COC(=O)C(Br)CF (stereo not drawn) | 50 µg/mL (≈ 270 µM) | – | 18 µg/mL | – | 100 µg/mL (≈ 541 µM) | 100 µg/mL | 9 µg/mL (≈ 48.7 µM) | – | inactive | inactive | inactive | inactive | inactive | – | – | inactive | inactive | – | inactive | – | inhibition [27]: inactive; MIC (Mucor mucedo [11]): 30 µg/mL |
| COC(=O)/C=C(/F)C(=O)OC | 6 µg/mL (≈ 37 µM) | – | 20 µg/mL | – | 50 µg/mL (≈ 308 µM) | 8 µg/mL | 40 µg/mL (≈ 247 µM) | – | inactive | inactive | inactive | inactive | inactive | inactive | – | inactive | inactive | – | inactive | – | MIC (Mucor mucedo [28]): 14 µg/mL (≈ 86.4 µM); inhibition [27]: inactive |
| CCCCOC(=O)[C@@H](F)[C@@H](Br)C(=O)OCCCC (relative stereo) | 3 µg/mL (≈ 9.17 µM) | 9 µg/mL (≈ 27.5 µM) | 30 µg/mL | 40 µg/mL (≈ 122 µM) | 4 µg/mL (≈ 12.2 µM) | 20 µg/mL | 20 µg/mL (≈ 61.1 µM) | 30 µg/mL | inactive | inactive | inactive | inactive | – | – | – | – | – | – | – | – | MIC (Candida albicans [9]): 20 µg/mL; MIC (Mucor mucedo [11]): 50 µg/mL; MIC (Candida albicans [15]): 50 µg/mL |
| CCCCOC(=O)[C@H](F)[C@@H](Br)C(=O)OCCCC (relative stereo) | < 1 µg/mL | 20 µg/mL (≈ 61.1 µM) | 80 µg/mL | 30 µg/mL (≈ 91.7 µM) | 30 µg/mL (≈ 91.7 µM) | 30 µg/mL | 14 µg/mL (≈ 42.8 µM) | 50 µg/mL | inactive | inactive | inactive | inactive | – | inactive | – | – | – | – | – | – | MIC (Candida albicans [9]): 80 µg/mL; MIC (Candida albicans [15]): 90 µg/mL |
| CCOC(=O)/C=C\C(=O)OCC [DIETHYL MALEATE] | 50 µg/mL | – | – | – | 90 µg/mL | 60 µg/mL | – | 100 µg/mL | inactive | inactive | inactive | inactive | inactive | inactive | inactive | inactive | inactive | inactive | inactive | inactive | – |
| CCCCCOC(=O)/C=C\C(=O)OCCCCC | 10 µg/mL (≈ 39 µM) | – | – | – | 30 µg/mL (≈ 117 µM) | 50 µg/mL | – | 60 µg/mL | inactive | inactive | inactive | inactive | inactive | inactive | inactive | inactive | inactive | inactive | inactive | inactive | – |
| COC(=O)/C=C\C(=O)OC [DIMETHYL MALEATE] | 40 µg/mL | – | – | – | 30 µg/mL | 50 µg/mL | – | 60 µg/mL | inactive | inactive | inactive | inactive | inactive | inactive | inactive | inactive | inactive | inactive | inactive | inactive | – |

Now from value to compound, other results behind:

| MIC [3] | MIC (Candida albicans [4]) | MIC (Mucor mucedo [5]) | MIC (Candida albicans [7]) | MIC [8] | MIC [10] | MIC (Mucor mucedo [12]) | MIC [14] | SMILES | inhibition (Aspergillus niger [1]) | inhibition (Aspergillus niger [16]) | inhibition (Aspergillus niger [17]) | inhibition (Aspergillus niger [18]) | inhibition (Candida albicans [19]) | inhibition (Mucor mucedo [20]) | inhibition (Mucor mucedo [21]) | inhibition (Candida albicans [22]) | inhibition (Candida albicans [23]) | inhibition (Mucor mucedo [24]) | inhibition (Candida albicans [25]) | inhibition (Mucor mucedo [26]) | other results |
| --- | --- | --- | --- | --- | --- | --- | --- | --- | --- | --- | --- | --- | --- | --- | --- | --- | --- | --- | --- | --- | --- |
| 8 µg/mL (≈ 35 µM) | – | – | – | 30 µg/mL (≈ 131 µM) | 30 µg/mL | – | 50 µg/mL | CCCCOC(=O)/C=C\C(=O)OCCCC | inactive | inactive | inactive | inactive | inactive | inactive | inactive | inactive | inactive | inactive | inactive | inactive | – |
| 7 µg/mL (≈ 30.7 µM) | – | – | – | 30 µg/mL (≈ 131 µM) | 60 µg/mL | – | – | CCCCOC(=O)/C=C/C(=O)OCCCC | inactive | inactive | inactive | inactive | inactive | inactive | inactive | inactive | inactive | inactive | inactive | inactive | inhibition [27]: inactive |
| 14 µg/mL (≈ 69.9 µM) | – | – | – | 50 µg/mL (≈ 250 µM) | 40 µg/mL | – | 60 µg/mL | CCCOC(=O)/C=C\C(=O)OCCC | inactive | inactive | inactive | inactive | inactive | inactive | inactive | inactive | inactive | inactive | inactive | inactive | – |
| 6 µg/mL (≈ 30 µM) | 70 µg/mL (≈ 350 µM) | – | 70 µg/mL (≈ 350 µM) | 30 µg/mL (≈ 150 µM) | 50 µg/mL | 70 µg/mL (≈ 350 µM) | – | CCCOC(=O)/C=C/C(=O)OCCC | inactive | inactive | inactive | inactive | inactive | inactive | – | – | inactive | – | – | inactive | MIC (Mucor mucedo [28]): 60 µg/mL (≈ 300 µM); inhibition [27]: inactive |

Source: ChEMBL document CHEMBL3244142, “Antifungal properties of 2-bromo-3-fluorosuccinic acid esters and related compounds” (1977)
